Data on two compounds can be found in PMC3607822 (The Journal of General Physiology, 2013).

Experiment [1] has as its target T1, CNGA3 C7K/R-A (K624A, K629A, R643A, R646A, K657A, K659A, R661A) channels (Homo sapiens, UniProt Q16281, K624A/K629A/K657A/K659A/R643A/R646A/R661A).
T1 sequence (Q16281 1-694 K624A/K629A/R643A/R646A/K657A/K659A/R661A): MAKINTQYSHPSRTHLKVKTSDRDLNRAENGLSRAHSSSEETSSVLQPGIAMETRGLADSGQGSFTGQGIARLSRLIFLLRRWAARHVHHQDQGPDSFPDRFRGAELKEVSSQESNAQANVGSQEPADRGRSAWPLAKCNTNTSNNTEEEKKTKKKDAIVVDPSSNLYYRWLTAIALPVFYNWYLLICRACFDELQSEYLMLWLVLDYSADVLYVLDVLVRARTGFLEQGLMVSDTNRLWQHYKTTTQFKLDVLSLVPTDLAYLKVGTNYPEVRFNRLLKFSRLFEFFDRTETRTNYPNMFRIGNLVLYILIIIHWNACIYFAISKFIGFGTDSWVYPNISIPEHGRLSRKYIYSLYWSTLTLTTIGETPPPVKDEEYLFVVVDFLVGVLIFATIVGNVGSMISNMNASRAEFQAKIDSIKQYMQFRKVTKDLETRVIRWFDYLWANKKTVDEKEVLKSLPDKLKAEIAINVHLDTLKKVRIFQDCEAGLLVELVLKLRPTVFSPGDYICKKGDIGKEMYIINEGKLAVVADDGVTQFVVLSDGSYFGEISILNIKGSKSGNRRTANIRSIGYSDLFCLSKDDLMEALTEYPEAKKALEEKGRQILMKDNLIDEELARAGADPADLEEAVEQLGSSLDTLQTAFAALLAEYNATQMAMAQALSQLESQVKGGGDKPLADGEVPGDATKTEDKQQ
Kind of experiment: Inside-out patch clamp, CNGA3 C7K/R-A. Format: biochemical. Background: The patch-clamp technique gives a direct electrical read-out from membranes.

For experiment [2], the target named is T2, CNGA3 RR-QQ (R643Q, R646Q) channels (Homo sapiens, UniProt Q16281, R643Q/R646Q).
T2 sequence (Q16281 1-694 R643Q/R646Q): T1 sequence (Q16281 1-694 K624A/K629A/R643A/R646A/K657A/K659A/R661A) with A624K, A629K, A643Q, A646Q, A657K, A659K, A661R
As to the kind of experiment: Inside-out patch clamp, CNGA3 RR-QQ. Format: biochemical.

For experiment [3], the target named is T3, CNGA3 RR-EE (R643E, R646E) channels (Homo sapiens, UniProt Q16281, R643E/R646E).
T3 sequence (Q16281 1-694 R643E/R646E): T1 sequence (Q16281 1-694 K624A/K629A/R643A/R646A/K657A/K659A/R661A) with A624K, A629K, A643E, A646E, A657K, A659K, A661R
As to the kind of experiment: Inside-out patch clamp, CNGA3 RR-EE. It counts as biochemical.

Experiment [4] deals with CNGA3 N7R-A (R72A, R75A, R81A, R82A, R86A, R101A, R103A) channels (Homo sapiens, UniProt Q16281, R101A/R103A/R72A/R75A/R81A/R82A/R86A). As to the kind of experiment: Inside-out patch clamp, CNGA3 N7R-A. Format: biochemical.
For the next experiment, the target named is CNGA1 homomeric channels (Bos taurus, UniProt Q00194). As to the kind of experiment: Inside-out patch clamp, homomeric CNGA1. It counts as biochemical, bovine. The conditions noted are these: PIP3 or PIP2 application.
Experiment [5] concerns the target wild-type CNGA2 with CNGB3 channels (UniProt Q00195+Q9NQW8). As to the kind of experiment: Inside-out patch clamp, CNGA2 with CNGB3. Format: biochemical, rat, human. The conditions noted are these: 1 µM PIP3. An outline of the steps: (§1)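 Subunit cRNAs (~20 ng, B in excess over A) injected into stage IV Xenopus oocytes; inside-out patches 2–7 d later, 20–22°C, symmetric 130 mM NaCl, 0.2 mM EDTA, 3 mM Hepes pH 7.2. Heteromer formation checked by 25 µM l-cis-diltiazem with 1 mM cGMP. diC8 phosphoinositides applied intracellularly in phosphatase-inhibitor cocktail. cGMP dose–response at +80 mV, leak-subtracted, Hill fit before/after for K1/2; mean ± SEM.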

In experiment [6] the target is CNGA1 with CNGB3 channels (UniProt Q00194+Q9NQW8). Kind of experiment: Inside-out patch clamp, CNGA1 with CNGB3. Format: biochemical, bovine, human. Conditions: 1 µM PIP3. An outline of the steps:
as §1

Where [7] appears, read: read-out: K1/2 cGMP, +80 mV, no PIPn.

Substitutions are numbered along the chain they refer to.

CNGA3 N7R-A (R72A, R75A, R81A, R82A, R86A, R101A, R103A) channels, sequence (Q16281 whole entry R72A/R75A/R81A/R82A/R86A/R101A/R103A): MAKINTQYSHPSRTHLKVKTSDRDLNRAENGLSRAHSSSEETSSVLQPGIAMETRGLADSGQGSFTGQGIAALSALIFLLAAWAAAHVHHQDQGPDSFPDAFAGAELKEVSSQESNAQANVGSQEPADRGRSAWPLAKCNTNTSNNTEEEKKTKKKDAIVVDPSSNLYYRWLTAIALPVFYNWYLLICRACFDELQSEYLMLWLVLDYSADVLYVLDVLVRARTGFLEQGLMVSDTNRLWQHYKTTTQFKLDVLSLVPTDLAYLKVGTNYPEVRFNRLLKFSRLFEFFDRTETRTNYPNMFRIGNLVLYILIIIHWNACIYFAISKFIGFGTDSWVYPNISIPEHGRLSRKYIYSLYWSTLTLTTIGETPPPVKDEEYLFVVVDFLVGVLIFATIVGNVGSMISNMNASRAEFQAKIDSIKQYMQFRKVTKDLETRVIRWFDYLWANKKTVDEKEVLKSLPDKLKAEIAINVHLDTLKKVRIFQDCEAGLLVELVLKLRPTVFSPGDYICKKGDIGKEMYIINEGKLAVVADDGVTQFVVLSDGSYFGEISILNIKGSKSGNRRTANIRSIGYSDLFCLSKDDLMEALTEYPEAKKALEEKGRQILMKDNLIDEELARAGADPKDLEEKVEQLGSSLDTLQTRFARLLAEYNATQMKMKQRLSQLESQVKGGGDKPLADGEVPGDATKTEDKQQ
CNGA1 homomeric channels, sequence (Q00194 whole entry): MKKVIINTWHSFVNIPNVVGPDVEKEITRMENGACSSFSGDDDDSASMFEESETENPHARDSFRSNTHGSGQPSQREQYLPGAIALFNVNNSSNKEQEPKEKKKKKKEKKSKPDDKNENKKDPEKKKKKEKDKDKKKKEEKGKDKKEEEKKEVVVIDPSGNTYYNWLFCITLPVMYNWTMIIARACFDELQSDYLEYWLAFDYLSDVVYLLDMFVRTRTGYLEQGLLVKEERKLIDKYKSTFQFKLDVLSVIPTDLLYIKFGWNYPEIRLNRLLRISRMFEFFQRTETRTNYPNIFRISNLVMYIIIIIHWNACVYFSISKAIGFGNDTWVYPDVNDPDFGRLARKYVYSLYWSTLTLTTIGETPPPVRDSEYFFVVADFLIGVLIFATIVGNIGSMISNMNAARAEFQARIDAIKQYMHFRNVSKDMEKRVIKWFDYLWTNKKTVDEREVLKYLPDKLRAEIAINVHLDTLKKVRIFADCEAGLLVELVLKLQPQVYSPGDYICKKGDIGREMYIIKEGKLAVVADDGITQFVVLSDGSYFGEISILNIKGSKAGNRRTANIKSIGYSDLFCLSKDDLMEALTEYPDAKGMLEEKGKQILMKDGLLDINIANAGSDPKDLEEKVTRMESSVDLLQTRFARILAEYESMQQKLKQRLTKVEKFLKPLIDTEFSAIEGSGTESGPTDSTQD
CNGA1 with CNGB3 channels, sequence (Q00194 whole entry): as above
CNGA1 with CNGB3 channels, sequence (Q9NQW8 whole entry): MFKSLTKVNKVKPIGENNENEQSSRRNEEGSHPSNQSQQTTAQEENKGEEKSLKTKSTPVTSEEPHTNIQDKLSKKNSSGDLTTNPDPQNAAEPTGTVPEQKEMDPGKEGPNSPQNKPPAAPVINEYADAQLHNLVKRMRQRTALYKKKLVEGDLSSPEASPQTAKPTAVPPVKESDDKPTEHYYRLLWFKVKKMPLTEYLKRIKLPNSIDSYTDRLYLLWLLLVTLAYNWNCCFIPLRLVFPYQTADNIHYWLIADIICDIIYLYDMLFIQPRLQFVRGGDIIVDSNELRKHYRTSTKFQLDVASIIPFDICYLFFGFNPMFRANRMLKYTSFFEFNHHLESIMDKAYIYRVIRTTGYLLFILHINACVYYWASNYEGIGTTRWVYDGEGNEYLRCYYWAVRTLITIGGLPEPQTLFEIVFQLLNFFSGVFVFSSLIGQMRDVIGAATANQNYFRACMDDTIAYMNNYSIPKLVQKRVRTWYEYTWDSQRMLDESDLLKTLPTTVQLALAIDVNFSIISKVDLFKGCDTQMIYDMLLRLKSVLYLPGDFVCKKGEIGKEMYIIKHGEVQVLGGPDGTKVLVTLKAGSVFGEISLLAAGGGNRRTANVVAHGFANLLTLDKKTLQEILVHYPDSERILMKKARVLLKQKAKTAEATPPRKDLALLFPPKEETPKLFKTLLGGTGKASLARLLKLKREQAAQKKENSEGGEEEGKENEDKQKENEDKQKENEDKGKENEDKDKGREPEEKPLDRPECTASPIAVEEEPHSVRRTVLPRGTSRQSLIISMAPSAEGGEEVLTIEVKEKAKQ
wild-type CNGA2 with CNGB3 channels, sequence (Q00195 whole entry): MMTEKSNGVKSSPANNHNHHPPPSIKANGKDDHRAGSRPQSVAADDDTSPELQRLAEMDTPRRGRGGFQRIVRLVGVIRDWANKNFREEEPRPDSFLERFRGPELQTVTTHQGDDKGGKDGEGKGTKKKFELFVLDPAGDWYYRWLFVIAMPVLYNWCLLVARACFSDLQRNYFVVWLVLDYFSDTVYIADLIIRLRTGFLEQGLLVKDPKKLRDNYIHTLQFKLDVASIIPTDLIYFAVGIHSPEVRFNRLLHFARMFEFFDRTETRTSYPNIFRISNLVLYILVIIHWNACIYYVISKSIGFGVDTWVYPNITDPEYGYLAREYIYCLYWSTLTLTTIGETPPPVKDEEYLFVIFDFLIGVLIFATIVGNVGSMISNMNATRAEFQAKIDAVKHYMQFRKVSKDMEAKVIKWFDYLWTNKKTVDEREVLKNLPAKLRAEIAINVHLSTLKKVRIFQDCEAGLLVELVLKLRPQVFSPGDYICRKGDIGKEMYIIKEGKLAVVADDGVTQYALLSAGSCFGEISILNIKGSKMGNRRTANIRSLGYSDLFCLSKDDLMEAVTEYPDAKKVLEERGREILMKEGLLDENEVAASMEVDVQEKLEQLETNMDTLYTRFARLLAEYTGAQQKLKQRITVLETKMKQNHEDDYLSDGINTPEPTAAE
wild-type CNGA2 with CNGB3 channels, sequence (Q9NQW8 whole entry): as the sequence (Q9NQW8 whole entry) above

The Hill coefficient is the slope factor of the fitted curve. Regarding `Nc1nc2c(ncn2[C@@H]2O[C@@H]3COP(=O)(O)O[C@H]3[C@H]2O)c(=O)[nH]1` [cGMP, cyclic guanosine monophosphate], the Hill coefficient is 2.00 ± 0.00 (6) in experiment [1] (cGMP activation), 2.00 ± 0.00 (3) in experiment [2] (cGMP activation), 1.95 ± 0.05 (4) in experiment [3] (cGMP activation) and 1.59 ± 0.18 (4) in experiment [4] (cGMP activation). For the same compound, the EC50 in experiment [1] (setting [7]) was 9.37 ± 0.29 µM; in experiment [2] (setting [7]), 7.45 ± 0.63 µM; in experiment [3] (setting [7]), 8.29 ± 0.47 µM; in experiment [4] (setting [7]), 8.89 ± 1.15 µM. Moreover, the figures for the “Po max cGMP” value in experiment [1] (saturating cGMP), in experiment [2] (saturating cGMP) and in experiment [3] (saturating cGMP) were 0.92 ± 0.01 (4), 0.94 ± 0.01 (3) and 0.93 ± 0.03 (4), respectively.

Regarding “phosphatidylinositol (3,4,5)-trisphosphate [PIP3]”, on CNGA1 homomeric channels, the “effect on relative cAMP efficacy” value is reported as “decreased relative cAMP efficacy”. Moreover, the “regulation of K1/2 cGMP by PIP3” value in experiment [5] and in experiment [6] was “PIP3-sensitive” in each case.
